Reference: ChEMBL document CHEMBL4334491, “Discovery of Benzamidine- and 1-Aminoisoquinoline-Based Human MAS-Related G-Protein-Coupled Receptor X1 (MRGPRX1) Agonists” (J Med Chem, 2019)
The source made the active and inactive calls. No cut-off for these calls is given here.

Assays:
[1] = target: T1, Mas-related G-protein coupled receptor member X1 (Homo sapiens, UniProt Q96LB2); assay: Agonist activity at human MrgprX1 expressed in HEK293 cells incubated for 2 mins by Fluo4AM dye based FLIPR assay relative to BAM8-22; type: cell-based
T1 sequence (Q96LB2 whole entry): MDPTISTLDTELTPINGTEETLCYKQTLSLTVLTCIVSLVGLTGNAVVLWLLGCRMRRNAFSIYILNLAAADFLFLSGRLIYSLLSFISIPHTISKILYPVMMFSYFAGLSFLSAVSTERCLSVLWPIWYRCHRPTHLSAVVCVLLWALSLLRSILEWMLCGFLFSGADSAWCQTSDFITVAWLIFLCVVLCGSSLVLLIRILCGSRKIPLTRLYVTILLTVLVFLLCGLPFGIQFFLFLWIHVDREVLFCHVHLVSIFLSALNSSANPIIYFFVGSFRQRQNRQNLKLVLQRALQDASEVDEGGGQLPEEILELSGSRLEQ
In short: (§1)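 HEK293 cells stably expressing human MrgprX1 were plated at 25,000/well and grown 2 days. They were loaded with 2 μM Fluo-4 AM plus 1% Trypan Red in HBSS for 50 min at 37°C, then equilibrated 10 min at room temperature. Serially diluted compounds in HBSS were added, with BAM8-22 as positive control. FLIPR imaging ran 2 min, read as max–min fluorescence. EC50 is mean ± SD of ≥4 experiments.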

[2] = target: T1, Mas-related G-protein coupled receptor member X1; assay: Agonist activity at human MrgprX1 expressed in HEK293 cells incubated for 2 mins by Fluo4AM dye based FLIPR assay; type: cell-based; in short: as §1
[3] = target: T1, Mas-related G-protein coupled receptor member X1; assay: Agonist activity at human MrgprX1 expressed in HEK293 cells up to 100 uM incubated for 2 mins by Fluo4AM dye based FLIPR assay relative to BAM8-22; type: cell-based; in short: as §1
[4] = target: T1, Mas-related G-protein coupled receptor member X1; assay: Agonist activity at human MRGPRX1 in DRG neurons obtained from humanized MrgprX1 mouse assessed as inhibition of high-voltage-activated Ca2+ currents 10 uM at -80 mV holding potential; type: functional
In short: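 DRG neurons from 3–4-week-old humanized MrgprX1 mice were dispase/collagenase-dissociated, cultured with NGF and GDNF, and used after 20–40 h. Whole-cell patch clamp was done in Ba2+/NMDG extracellular solution, pH 7.4, at 21–23°C. Cells were held at −80 mV, stepped to −40 mV, then −60 mV, then −10 mV for 40 ms to evoke HVA currents. Compound was bath-applied; P/4 leak subtraction.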

[5] = target: Delta-type opioid receptor (Rattus norvegicus, UniProt P33533); assay: Displacement of [3H]DADLE from delta opioid receptor in rat brain after 60 mins by liquid scintillation counting method; type: tissue-based
Sequence of Delta-type opioid receptor (P33533 whole entry): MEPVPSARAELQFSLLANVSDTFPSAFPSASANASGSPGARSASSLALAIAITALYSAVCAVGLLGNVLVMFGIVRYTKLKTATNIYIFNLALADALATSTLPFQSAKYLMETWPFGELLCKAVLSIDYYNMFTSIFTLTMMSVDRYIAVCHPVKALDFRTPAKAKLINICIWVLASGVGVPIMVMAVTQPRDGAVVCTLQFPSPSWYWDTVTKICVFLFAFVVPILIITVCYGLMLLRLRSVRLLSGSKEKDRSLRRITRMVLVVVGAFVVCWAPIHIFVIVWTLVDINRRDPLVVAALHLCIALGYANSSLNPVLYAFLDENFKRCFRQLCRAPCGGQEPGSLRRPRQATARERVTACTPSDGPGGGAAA

[6] = target: Mu-type opioid receptor (Rattus norvegicus, UniProt P33535); assay: Displacement of [3H]DAMGO from mu opioid receptor in rat brain after 60 mins by liquid scintillation counting method; type: tissue-based
Sequence of Mu-type opioid receptor (P33535 whole entry): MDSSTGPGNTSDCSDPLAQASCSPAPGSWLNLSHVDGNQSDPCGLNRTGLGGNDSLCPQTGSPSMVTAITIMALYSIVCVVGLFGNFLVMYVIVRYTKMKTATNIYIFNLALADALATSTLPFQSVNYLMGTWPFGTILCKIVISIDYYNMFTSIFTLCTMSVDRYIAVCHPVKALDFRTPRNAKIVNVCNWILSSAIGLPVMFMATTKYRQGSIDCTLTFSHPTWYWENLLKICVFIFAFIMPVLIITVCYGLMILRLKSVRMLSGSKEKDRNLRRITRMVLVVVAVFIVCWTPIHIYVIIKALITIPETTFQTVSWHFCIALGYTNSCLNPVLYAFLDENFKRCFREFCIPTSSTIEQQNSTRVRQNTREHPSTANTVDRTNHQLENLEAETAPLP

[7] = target: Kappa-type opioid receptor (Rattus norvegicus, UniProt P34975); assay: Displacement of [3H]U-69,593 from kappa opioid receptor in rat brain after 60 mins by liquid scintillation counting method; type: tissue-based
Sequence of Kappa-type opioid receptor (P34975 whole entry): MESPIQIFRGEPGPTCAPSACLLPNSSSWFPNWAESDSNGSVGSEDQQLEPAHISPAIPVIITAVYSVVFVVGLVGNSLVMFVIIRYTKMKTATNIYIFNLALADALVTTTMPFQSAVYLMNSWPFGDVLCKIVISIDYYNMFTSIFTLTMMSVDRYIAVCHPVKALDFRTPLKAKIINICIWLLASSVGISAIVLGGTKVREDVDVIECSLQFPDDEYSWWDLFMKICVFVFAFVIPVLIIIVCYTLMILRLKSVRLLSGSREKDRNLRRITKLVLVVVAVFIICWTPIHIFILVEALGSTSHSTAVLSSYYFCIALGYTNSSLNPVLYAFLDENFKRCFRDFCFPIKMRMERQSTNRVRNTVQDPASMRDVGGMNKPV

[8] = target: T1, Mas-related G-protein coupled receptor member X1; assay: Agonist activity at human MRGPRX1 in DRG neurons obtained from humanized MrgprX1 mouse assessed as inhibition of high-voltage-activated Ca2+ currents 5 uM at -80 mV holding potential; type: functional
In short: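 DRG neurons from 3–4-week-old MrgprX1 mice, enzyme-dissociated, cultured with NGF and GDNF and used at 20–40 h. Whole-cell patch clamp of MrgprA3-GFP neurons at 21–23 °C in NMDG-Cl/5 mM BaCl2 bath, pH 7.4. Holding −80 mV, step to −40 mV 20 ms, −60 mV 20 ms, then −10 mV 40 ms evoking HVA current. P/4 leak subtraction. Currents compared before/after bath application.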

[9] = Half life in mouse liver microsomes; type: ADME, Microsome
[10] = target: T2, Mas-related G-protein coupled receptor member X1 (Mus musculus) (UniProt Q8CIP3); assay: Agonist activity at mouse MRGPRC11 expressed in KNRK cells at 40 uM by Fura2-AM dye based FLIPR assay; type: cell-based
T2 sequence (whole entry): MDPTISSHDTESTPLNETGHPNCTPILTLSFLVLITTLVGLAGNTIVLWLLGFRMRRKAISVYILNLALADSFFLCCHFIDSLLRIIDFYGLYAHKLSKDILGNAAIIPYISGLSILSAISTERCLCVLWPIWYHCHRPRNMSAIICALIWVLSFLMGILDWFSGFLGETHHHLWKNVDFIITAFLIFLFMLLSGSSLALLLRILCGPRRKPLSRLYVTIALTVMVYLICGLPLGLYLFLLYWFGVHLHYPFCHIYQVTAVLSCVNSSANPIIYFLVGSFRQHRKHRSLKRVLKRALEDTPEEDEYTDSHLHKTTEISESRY

[11] = Selectivity index, ratio of Ki for displacement of [3H]DADLE from delta opioid receptor in rat brain after 60 mins by liquid scintillation counting method to EC50 for agonist activity at human MrgprX1 expressed in HEK293 cells incubated for 2 mins by Fluo4AM dye based FLIPR assay; type: cell-based
[12] = Selectivity index, ratio of Ki for displacement of [3H]DAMGO from mu opioid receptor in rat brain after 60 mins by liquid scintillation counting method to EC50 for agonist activity at human MrgprX1 expressed in HEK293 cells incubated for 2 mins by Fluo4AM dye based FLIPR assay; type: cell-based
[13] = Selectivity index, ratio of Ki for [3H]U-69,593 from kappa opioid receptor in rat brain after 60 mins by liquid scintillation counting method to EC50 for agonist activity at human MrgprX1 expressed in HEK293 cells incubated for 2 mins by Fluo4AM dye based FLIPR assay; type: cell-based
[14] = AUC in CD1 mouse plasma at 10 mg/kg, iv administered as single dose by LC-MS/MS analysis; type: ADME, organism-based; settings: in vivo
In short: (§2)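 Male CD1 mice (25–30 g) received a single 10 mg/kg iv dose, n=3 per time point, and were killed by CO2 at set times. Plasma came from cardiac-puncture blood spun at 3,000 g for 15 min. Spinal cords were flash frozen. Samples were extracted in acetonitrile with losartan internal standard and quantified by LC/MS/MS. Calibration covered 0.01–10 nmol/mL, built with 1/x-weighted linear regression in naive matrix.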

[15] = AUC in CD1 mouse spinal cord at 10 mg/kg, iv administered as single dose by LC-MS/MS analysis; type: ADME, organism-based; settings: in vivo; in short: as §2
[16] = Ratio of AUC in spinal cord to AUC in plasma of CD1 mouse at 10 mg/kg, iv administered as single dose by LC-MS/MS analysis; type: ADME, organism-based; in short: as §2
[17] = Half life in CD1 mouse at 10 mg/kg, iv administered as single dose by LC-MS/MS analysis; type: ADME, organism-based; settings: in vivo; in short: as §2

| Molecule | Emax [1] [%] | EC50 [2] [nM] | also measured |
| --- | --- | --- | --- |
| COc1cc(CNc2cccc(C(=N)N)c2)ccc1OCc1ccccc1 | > 95 | 3300 |  |
| CCCCS(=O)(=O)Nc1cc(C)ccc1Oc1ccc(C(=N)N)cc1 | > 95 | 920 |  |
| Cc1ccc(S(=O)(=O)Nc2ccc(C)cc2Oc2ccc(C(=N)N)cc2)cc1 | > 95 | 160 |  |
| CCCCS(=O)(=O)Nc1ccc(C)cc1Oc1ccc(C(=N)N)cc1 | > 95 | 2200 |  |
| COc1ccccc1S(=O)(=O)Nc1ccc(C)cc1Oc1ccc2sc(N)nc2c1 |  | > 100000 | Activity [3]: inactive |
| COc1cc(CNc2ccc(C(=N)N)cc2)ccc1OCCC(C)C | > 95 | 1900 |  |
| COc1ccccc1S(=O)(=O)Nc1ccc(C)cc1Oc1ccccc1C(=N)N | > 95 | 23000 |  |
| Cc1ccc(NS(=O)(=O)c2ccccc2OC(F)(F)F)c(Oc2ccc(C(=N)N)cc2)c1 | > 95 | 150 |  |
| CCCCS(=O)(=O)Nc1ccccc1Oc1ccc(C(=N)N)cc1 | > 95 | 300 |  |
| COc1cc(CNc2ccc(C(=N)N)cc2)ccc1OCc1cccnc1 | > 95 | 5200 |  |
| COc1ccccc1S(=O)(=O)Nc1ccc(C)cc1Oc1cccc(C(=N)N)c1 | > 95 | 3600 |  |
| COc1cc(CNc2ccc(C(=N)N)cc2)ccc1OCc1ccccc1 | > 95 | 510 | inhibition [4]: Active |
| COc1ccccc1S(=O)(=O)Nc1ccc(C)cc1Oc1ccc(C(=N)N)cc1 | > 95 | 100 | Ki [5]: 220 nM; Ki [6]: 72.7 nM; Ki [7]: 1430 nM |
| COc1cc(CNc2ccccc2C(=N)N)ccc1OCc1ccccc1 |  | > 100000 | Activity [3]: inactive; inhibition [4]: inactive |
| H-VGRPEWWMDYQKRYG-OH |  |  | inhibition [8]: Active |
| COc1cc(CNc2ccc(C(=N)N)cc2)ccc1OCc1ccc(-n2cccc2)cc1 | > 95 | 680 |  |
| COc1cc(CNc2ccc(C(=N)N)cc2)ccc1OCc1ccsc1 | > 95 | 290 |  |
| COc1ccccc1S(=O)(=O)Nc1ccc(C)cc1Oc1ccc2c(N)nccc2c1 | > 95 | 50 | half-life [9]: < 15 min; Activity [10]: inactive; Ki [5]: 2470 nM; Ki [6]: 3730 nM; Ki [7]: 12100 nM; Ratio [11]: 50; Ratio [12]: 75; Ratio [13]: 242; AUC [14]: 0.9 µM·h; AUC [15]: 5.66 nmol·h/g; Kp [16]: 6.3; half-life [17]: 19.8 min |
| Cc1ccc(NS(=O)(=O)c2ccc(F)cc2)c(Oc2ccc(C(=N)N)cc2)c1 | > 95 | 2100 |  |
| N=C(N)c1ccc(NCc2ccc(OCc3ccccc3)cc2)cc1 | > 95 | 5200 |  |
| COc1cc(CNc2ccc3c(N)nccc3c2)ccc1OCc1ccccc1 | > 95 | 3700 |  |
